What is called CC50 is the concentration at which the toxic effect on the cells reaches its halfway point. For orientation: EC50 means the concentration at which the effect is half-maximal.

The values below come from ChEMBL document CHEMBL4602650, “Quinolone-N-acylhydrazone hybrids as potent Zika and Chikungunya virus inhibitors” (Bioorg Med Chem Lett, 2020).

The nature of data set [1]: Selectivity index, ratio of CC50 for African monkey Vero cells to EC50 for Chikungunya virus infected in African green monkey Vero cells. It counts as toxicity. The note with it: read-out: Ratio CC50/EC50. A digest of the protocol: (§1)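 SI = CC50 in Vero cells divided by EC50 against the matching virus in Vero cells. Both values come from three independent experiments.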

Data set [2] relates to Chikungunya virus. Nature of the data set: Antiviral activity against Chikungunya virus infected in African green monkey Vero cells assessed as reduction in viral replication at 10 uM treated with compound up to 12 hrs post infection by plaque formation assay. It counts as functional, organism-based.
Data set [3] is described as follows: Ratio of RibavarinCC50 to compound CC50 for African green monkey Vero cells assessed as reduction in cell viability by MTT assay. Conditions: chlorocebus sabaeus. It is filed as cell-based. In general terms: Tetrazolium assays rely on reduction of a dye to a coloured formazan, in cell work by metabolically active cells.
Data set [4] has as its system Chikungunya virus. Description: Antiviral activity against Chikungunya virus infected in African green monkey Vero cells assessed as reduction in viral replication at 10 uM treated with compound at 16 hrs post infection by plaque formation assay. It counts as functional, organism-based.
The test system of data set [5] is Chikungunya virus. Description: Antiviral activity against Chikungunya virus infected in African green monkey Vero cells assessed as reduction in viral RNA production. It is filed as functional, organism-based.
The nature of data set [6]: Cytotoxicity against African green monkey Vero cells assessed as reduction in cell viability by MTT assay. It is filed as cell-based. The note with it: chlorocebus sabaeus. The method in brief:
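Vero cell viability tested over 100–2000 µM. CC50 is the concentration reducing viability by 50% versus untreated controls. Mean ± SD of 3 independent experiments.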

Data set [7] can be described thus: Selectivity index, ratio of CC50 for African monkey Vero cells to EC50 for Zika virus infected in African green monkey Vero cells. It is filed as toxicity. The note with it: read-out: Ratio CC50/EC50. A digest of the protocol: as §1
Data set [8] has as its system Zika virus. Description: Antiviral activity against Zika virus infected in African green monkey Vero cells assessed as reduction in viral replication treated with compound at 1 hr post-viral infection. It is filed as functional, organism-based. A digest of the protocol:
(§2)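 Vero cells infected at MOI 0.1 and given 1 h for viral adsorption, then treated with increasing compound concentrations. EC50 is the concentration reducing viral replication by 50% versus infected controls. Mean ± SD of three independent experiments.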

Data set [9] deals with Chikungunya virus. Description: Antiviral activity against Chikungunya virus infected in African green monkey Vero cells assessed as reduction in viral replication treated with compound at 1 hr post-viral infection. It counts as functional, organism-based. The method in brief:
as §2

Data set [10] deals with Zika virus. Nature of the data set: Antiviral activity against Zika virus infected in African green monkey Vero cells assessed as reduction in viral replication at 10 uM treated with compound at 6 hrs post infection by plaque formation assay. It is filed as functional, organism-based.
The test system of data set [11] is Zika virus. Description: Antiviral activity against Zika virus infected in African green monkey Vero cells assessed as reduction in viral replication at 10 uM treated with compound up to 6 hrs post infection by plaque formation assay. It counts as functional, organism-based.
The subject of data set [12] is Zika virus. Description: Antiviral activity against Zika virus infected in African green monkey Vero cells assessed as reduction in viral RNA production. It counts as functional, organism-based.
Data set [13] deals with Zika virus. Nature of the data set: Antiviral activity against Zika virus infected in African green monkey Vero cells assessed as reduction in viral replication at 10 uM treated with compound at 12 hrs post infection by plaque formation assay. It is filed as functional, organism-based.

Active and inactive are the calls of the source. The calls are words filed in the database; no cut-off is given here.

Regarding `O=C(N/N=C/c1ccccc1O)c1c[nH]c2ccc(F)cc2c1=O`, the selectivity ratio in data set [1] was 632; in data set [3], not below 2; in [7], 893. The result in the data set on Chikungunya virus [2] was Active. Further, the result in the data set with Chikungunya virus [4] was inactive. Further, in the data set on Chikungunya virus [5], the Activity result is “Dose-dependent effect”. Further, the CC50 in [6] is 669 µM. In addition, the EC50 in the data set on Zika virus [8] is 0.75 µM; in the data set on Chikungunya virus [9] it was 1.06 µM.
Consider `O=C(N/N=C/c1ccccc1O)c1c[nH]c2ccccc2c1=O`, for which the selectivity ratio in data set [1] was 176; in data set [3] it was not below 2; in data set [7] it was 661. The half-maximal cytotoxic concentration (CC50) in data set [6] came out at 502 µM. Moreover, the EC50 came out at 0.76 µM with Zika virus [8] and 2.85 µM with Chikungunya virus [9].
As for `NC(=O)c1ncn([C@@H]2O[C@H](CO)[C@@H](O)[C@H]2O)n1` [RIBAVIRIN], the selectivity ratio in [1] stood at 122; in [7] it was 75.2. The result with Chikungunya virus [2] and with Zika virus [10] was inactive. Moreover, the CC50 in [6] amounted to 297 µM. Also, the EC50 in the data set on Zika virus [8] was 3.95 µM; in the data set on Chikungunya virus [9], 2.42 µM.
As for `O=C(N/N=C/c1ccccc1O)c1c[nH]c2ccc(Br)cc2c1=O`, the selectivity ratio in [1] is 164; in data set [3], not below 2; in data set [7] it was 548. Moreover, in data set [6], the CC50 was 443 µM. In addition, the EC50 in the data set with Zika virus [8] was determined as 0.81 µM; with Chikungunya virus [9] it was 2.7 µM.
As to `O=C(N/N=C/c1ccccc1O)c1c[nH]c2ccc(Cl)cc2c1=O`, the results for the selectivity ratio in data set [1], in data set [3] and in data set [7] were 402, not below 2 and 1410, respectively. Further, the result with Zika virus [11] and with Zika virus [13] was Active. Moreover, in data set [6], the CC50 turned out to be 1110 µM. Besides, the Activity entry in the data set on Zika virus [12] was “Dose-dependent effect”. The EC50 in the data set with Zika virus [8] came out at 0.79 µM; in the data set on Chikungunya virus [9] it was 2.77 µM.
